Data reported in ChEMBL document CHEMBL1667761, “3-benzylamino-β-carboline derivatives induce apoptosis through G2/M arrest in human carcinoma cells HeLa S-3” (Eur J Med Chem, 2011).
The source made the active and inactive calls. The rule behind the calls is not given here.

Legend:
[1] = Cell cycle arrest in human HeLaS3 cells assessed as accumulation at G2/M phase at 1 uM after 24 hrs by flow cytometry; format: functional, cell-based; conditions: HeLa S3
Outline: (§1)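 HeLa S-3 cells exposed for 6, 12 or 24 h. Cells washed twice in ice-cold PBS, fixed in ice-cold 70% ethanol, and resuspended with 0.1 mg/ml RNase. Stained with […] PI and analysed by flow cytometry. Phase distribution (sub-G1, G1, S, G2/M) is reported as percentage of cells. Controls were untreated.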

[2] = Cell cycle arrest in human HeLaS3 cells assessed as accumulation at G2/M phase at 1 uM after 6 hrs by flow cytometry; format: functional, cell-based; conditions: HeLa S3; outline: as §1
[3] = Cell cycle arrest in human HeLaS3 cells assessed as accumulation at S phase at 1 uM after 6 hrs by flow cytometry; format: functional, cell-based; conditions: HeLa S3; outline: as §1
[4] = Cell cycle arrest in human HeLaS3 cells assessed as accumulation at sub-G1 phase at 5 uM after 24 hrs by flow cytometry; format: functional, cell-based; conditions: HeLa S3; outline: as §1
[5] = Cell cycle arrest in human HeLaS3 cells assessed as accumulation at S phase at 5 uM after 12 hrs by flow cytometry; format: functional, cell-based; conditions: HeLa S3; outline: as §1
[6] = Cell cycle arrest in human HeLaS3 cells assessed as accumulation at G2/M phase at 5 uM after 6 hrs by flow cytometry; format: functional, cell-based; conditions: HeLa S3; outline: as §1
[7] = Cell cycle arrest in human HeLaS3 cells assessed as accumulation at S phase at 1 uM after 12 hrs by flow cytometry; format: functional, cell-based; conditions: HeLa S3; outline: as §1
[8] = Cell cycle arrest in human HeLaS3 cells assessed as accumulation at G1 phase at 5 uM after 24 hrs by flow cytometry; format: functional, cell-based; conditions: HeLa S3; outline: as §1
[9] = Cell cycle arrest in human HeLaS3 cells assessed as accumulation at sub-G1 phase at 5 uM after 6 hrs by flow cytometry; format: functional, cell-based; conditions: HeLa S3; outline: as §1
[10] = Cell cycle arrest in human HeLaS3 cells assessed as accumulation at G1 phase at 1 uM after 24 hrs by flow cytometry; format: functional, cell-based; conditions: HeLa S3; outline: as §1
[11] = Cell cycle arrest in human HeLaS3 cells assessed as accumulation at G2/M phase at 5 uM after 24 hrs by flow cytometry; format: functional, cell-based; conditions: HeLa S3; outline: as §1
[12] = Cell cycle arrest in human HeLaS3 cells assessed as accumulation at G2/M phase at 1 uM after 12 hrs by flow cytometry; format: functional, cell-based; conditions: HeLa S3; outline: as §1
[13] = Cell cycle arrest in human HeLaS3 cells assessed as accumulation at G2/M phase at 5 uM after 12 hrs by flow cytometry; format: functional, cell-based; conditions: HeLa S3; outline: as §1
[14] = Cell cycle arrest in human HeLaS3 cells assessed as accumulation at G1 phase at 5 uM after 12 hrs by flow cytometry; format: functional, cell-based; conditions: HeLa S3; outline: as §1
[15] = Cell cycle arrest in human HeLaS3 cells assessed as accumulation at S phase at 5 uM after 24 hrs by flow cytometry; format: functional, cell-based; conditions: HeLa S3; outline: as §1
[16] = Cell cycle arrest in human HeLaS3 cells assessed as accumulation at S phase at 1 uM after 24 hrs by flow cytometry; format: functional, cell-based; conditions: HeLa S3; outline: as §1
[17] = Cell cycle arrest in human HeLaS3 cells assessed as accumulation at G1 phase at 1 uM after 12 hrs by flow cytometry; format: functional, cell-based; conditions: HeLa S3; outline: as §1
[18] = Cell cycle arrest in human HeLaS3 cells assessed as accumulation at S phase at 5 uM after 6 hrs by flow cytometry; format: functional, cell-based; conditions: HeLa S3; outline: as §1
[19] = Cell cycle arrest in human HeLaS3 cells assessed as accumulation at G1 phase at 1 uM after 6 hrs by flow cytometry; format: functional, cell-based; conditions: HeLa S3; outline: as §1
HeLa S3 [20] = test: Induction of apoptosis in human HeLaS3 cells assessed as appearance of fragmented nuclei at 5 times IC50 after 48 hrs by Hoechst staining; format: functional, cell-based
Outline: (§2)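 Stained with Hoechst 33342 (1 µg/ml) for 40 min at 37 °C. Nuclei were examined by confocal laser microscopy, and apoptosis was scored from chromatin condensation and fragmented nuclei.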

[21] = Cell cycle arrest in human HeLaS3 cells assessed as accumulation at sub-G1 phase at 1 uM after 12 hrs by flow cytometry; format: functional, cell-based; conditions: HeLa S3; outline: as §1
[22] = Cell cycle arrest in human HeLaS3 cells assessed as accumulation at sub-G1 phase at 1 uM after 6 hrs by flow cytometry; format: functional, cell-based; conditions: HeLa S3; outline: as §1
[23] = Antitumor activity against human HeLaS3 cells after 24 to 72 hrs by MTT assay; format: functional, cell-based, HeLa S3; conditions: Homo sapiens, HeLa S3
Outline: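 HeLa S-3 cells (MEM, 10% FBS, HEPES, NEAA, 2 mM L-glutamine, 5% CO2, 37 °C) seeded at 2 × 10⁴ cells/ml and cultured 3 h before exposure for 24–72 h at 37 °C. MTT (2 mg/ml) added for 4 h at 37 °C, formazan dissolved in DMSO, A540 read. Viability is expressed as % of control. IC50 is the concentration giving 50% growth inhibition, mean ± S.D. of four independent experiments run in triplicate.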

HeLa S3 [24] = test: Induction of apoptosis in human HeLaS3 cells assessed as cleaved caspase-3 at 5 times IC50 by Western blot method; format: functional, cell-based
Outline: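 HeLa S-3 cells treated for 24 h at 5-fold the IC50, alongside non-treated controls. Cells lysed in RIPA buffer (pH 8.0) with protease inhibitors and the whole-cell extract separated by SDS-PAGE, then transferred to PVDF. Blots blocked in 5% skim milk/TTBS and probed with anti-cdc2, cdk2 or cleaved caspase-3 antibodies (1:1000). β-actin (1:5000) served as loading control. Detection by HRP secondary antibody and ECL.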

HeLa S3 [25] = test: Induction of apoptosis in human HeLaS3 cells assessed as DNA fragmentation upto 48 hrs by agarose gel electrophoresis; format: functional, cell-based
Outline: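 HeLa S-3 cells exposed for 12–48 h, then pellets lysed in 0.6% sarcosine, 20 mM Tris-HCl pH 7.4, 20 mM EDTA. Lysate treated with RNase A for 2 h at 50 °C, then proteinase K overnight at 50 °C. DNA extracted with phenol/chloroform, run on 2% agarose in TAE at 50 V, stained with ethidium bromide, and visualised under UV.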

HeLa S3 [26] = test: Induction of apoptosis in human HeLaS3 cells assessed as appearance of fragmented nuclei at 10 times IC50 after 48 hrs by Hoechst staining; format: functional, cell-based; outline: as §2
[27] = Cell cycle arrest in human HeLaS3 cells assessed as accumulation at G1 phase at 5 uM after 6 hrs by flow cytometry; format: functional, cell-based; conditions: HeLa S3; outline: as §1
[28] = Cell cycle arrest in human HeLaS3 cells assessed as accumulation at sub-G1 phase at 5 uM after 12 hrs by flow cytometry; format: functional, cell-based; conditions: HeLa S3; outline: as §1
[29] = Cell cycle arrest in human HeLaS3 cells assessed as accumulation at sub-G1 phase at 1 uM after 24 hrs by flow cytometry; format: functional, cell-based; conditions: HeLa S3; outline: as §1

c1ccc2c(c1)[nH]c1cnc(NCC3CCCCC3)cc12 showed an Activity [1] of 15.7%, an Activity [2] of 23.1% and an Activity [3] of 19.7%. It also gave an Activity [4] of 2.8%, an Activity [5] of 12.3% and an Activity [6] of 31.4%. It also gave an Activity [7] of 10.5%, an Activity [8] of 29.7% and an Activity [9] of 2.6%. The Activity [10] was 68.2%, the Activity [11] was 50.5% and the Activity [12] was 28.9%. The Activity [13] was 27.4%, the Activity [14] was 56.7% and the Activity [15] was 13.8%. For the same compound, the Activity [16] was 14.7%, the Activity [17] was 58.4% and the Activity [18] was 12.7%. The Activity [19] was 48.4%, the Activity (HeLa S3 [20]) was “inactive” and the Activity [21] was 2.5%. The Activity [22] was 3.5%, the IC50 [23] was 5.2 µM and the Activity (HeLa S3 [24]) was “inactive”. For the same compound, the Activity (HeLa S3 [25]) was “inactive”, the Activity (HeLa S3 [26]) was “Active” and the Activity [27] was 51%. The Activity [28] was 3% and the Activity [29] was 1.7%.
